Experiments:
Format in all cases: cell-based
Details in all cases: Ca2+ assay
rat TRPA1 = rat TRPA1 (Rattus norvegicus, UniProt Q6RI86); test: Calcium influx assay, rat TRPA1
In short: (§1)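 TRPA1 orthologue cDNAs in pcDNA3.1 Hygro, transiently transfected, each construct tested in at least 2 independent transfections. Fluorescence Ca2+ influx (RFU) read in Hanks balanced salt solution with 1.26 mM Ca2+ and 1.0 mM Mg2+.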

dog TRPA1 = dog TRPA1 (Canis lupus familiaris, UniProt A0A8I3Q1Q7); test: Calcium influx assay, dog TRPA1
dog TRPA1, sequence (A0A8I3Q1Q7 1-1118): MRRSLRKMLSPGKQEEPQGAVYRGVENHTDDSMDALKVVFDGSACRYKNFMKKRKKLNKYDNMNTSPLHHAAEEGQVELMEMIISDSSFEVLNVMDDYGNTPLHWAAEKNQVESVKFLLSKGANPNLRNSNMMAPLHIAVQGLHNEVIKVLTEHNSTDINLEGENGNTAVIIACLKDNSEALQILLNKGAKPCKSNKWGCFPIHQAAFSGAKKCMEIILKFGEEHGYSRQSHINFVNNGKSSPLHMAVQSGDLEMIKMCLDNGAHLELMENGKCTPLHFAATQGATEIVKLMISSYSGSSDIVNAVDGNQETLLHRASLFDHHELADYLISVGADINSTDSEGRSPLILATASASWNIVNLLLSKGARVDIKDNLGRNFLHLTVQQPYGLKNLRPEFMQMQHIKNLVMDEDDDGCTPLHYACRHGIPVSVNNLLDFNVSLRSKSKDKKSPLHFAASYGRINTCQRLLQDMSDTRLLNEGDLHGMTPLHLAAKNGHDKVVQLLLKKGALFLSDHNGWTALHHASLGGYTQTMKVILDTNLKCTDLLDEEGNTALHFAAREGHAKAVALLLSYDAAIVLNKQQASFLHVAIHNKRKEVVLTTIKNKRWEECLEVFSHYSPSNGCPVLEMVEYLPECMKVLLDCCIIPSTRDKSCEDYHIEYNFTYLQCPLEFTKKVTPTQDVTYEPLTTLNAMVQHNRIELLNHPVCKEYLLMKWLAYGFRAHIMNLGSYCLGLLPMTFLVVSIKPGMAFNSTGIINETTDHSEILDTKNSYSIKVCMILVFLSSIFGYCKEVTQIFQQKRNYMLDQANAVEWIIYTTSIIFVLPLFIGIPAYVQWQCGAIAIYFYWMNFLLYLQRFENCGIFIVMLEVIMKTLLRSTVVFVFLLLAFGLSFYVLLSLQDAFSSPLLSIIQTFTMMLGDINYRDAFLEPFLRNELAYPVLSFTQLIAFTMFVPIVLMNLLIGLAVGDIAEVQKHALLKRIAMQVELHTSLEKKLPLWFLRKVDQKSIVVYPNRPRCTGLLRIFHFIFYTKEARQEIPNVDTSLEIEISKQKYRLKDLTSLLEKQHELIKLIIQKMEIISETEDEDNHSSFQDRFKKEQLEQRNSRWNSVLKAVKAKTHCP
In short: as §1

human TRPA1 = human TRPA1 (Homo sapiens, UniProt O75762); test: Calcium influx assay in HEK-293F cells transiently expressing human TRPA1
human TRPA1, sequence (O75762 whole entry): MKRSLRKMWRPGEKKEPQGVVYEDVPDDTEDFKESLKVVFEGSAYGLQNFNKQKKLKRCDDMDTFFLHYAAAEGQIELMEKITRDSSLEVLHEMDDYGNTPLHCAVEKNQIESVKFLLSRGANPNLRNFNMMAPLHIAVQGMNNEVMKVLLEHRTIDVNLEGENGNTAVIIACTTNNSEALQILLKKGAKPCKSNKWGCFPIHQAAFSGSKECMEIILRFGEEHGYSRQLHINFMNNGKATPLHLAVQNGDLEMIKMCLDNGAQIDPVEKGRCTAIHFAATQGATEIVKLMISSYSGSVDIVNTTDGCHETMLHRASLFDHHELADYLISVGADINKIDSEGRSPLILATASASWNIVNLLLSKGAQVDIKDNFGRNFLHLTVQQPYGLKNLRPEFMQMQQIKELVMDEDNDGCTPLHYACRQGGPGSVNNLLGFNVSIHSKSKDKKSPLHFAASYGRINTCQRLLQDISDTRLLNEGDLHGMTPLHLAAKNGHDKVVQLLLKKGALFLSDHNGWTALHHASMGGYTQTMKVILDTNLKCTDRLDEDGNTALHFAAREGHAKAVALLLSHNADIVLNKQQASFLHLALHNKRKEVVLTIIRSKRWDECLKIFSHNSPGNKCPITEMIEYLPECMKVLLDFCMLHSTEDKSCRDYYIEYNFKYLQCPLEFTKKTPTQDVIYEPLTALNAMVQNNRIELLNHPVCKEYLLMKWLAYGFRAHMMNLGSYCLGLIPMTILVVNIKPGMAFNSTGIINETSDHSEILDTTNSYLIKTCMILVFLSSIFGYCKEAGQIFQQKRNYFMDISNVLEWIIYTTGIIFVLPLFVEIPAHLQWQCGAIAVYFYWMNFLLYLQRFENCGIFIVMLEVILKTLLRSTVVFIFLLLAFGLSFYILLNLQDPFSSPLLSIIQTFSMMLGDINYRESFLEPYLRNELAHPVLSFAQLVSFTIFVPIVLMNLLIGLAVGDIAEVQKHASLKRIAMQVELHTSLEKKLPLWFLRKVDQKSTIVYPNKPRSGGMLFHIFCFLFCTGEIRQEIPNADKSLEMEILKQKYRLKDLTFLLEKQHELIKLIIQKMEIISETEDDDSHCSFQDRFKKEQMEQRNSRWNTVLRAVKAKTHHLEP

chicken TRPA1 = test: Calcium influx assay, chicken TRPA1
In short: as §1

guinea pig TRPA1 = guinea pig TRPA1 (Cavia porcellus, UniProt H0VJD1); test: Calcium influx assay, guinea pig TRPA1
guinea pig TRPA1, sequence (H0VJD1 1-991): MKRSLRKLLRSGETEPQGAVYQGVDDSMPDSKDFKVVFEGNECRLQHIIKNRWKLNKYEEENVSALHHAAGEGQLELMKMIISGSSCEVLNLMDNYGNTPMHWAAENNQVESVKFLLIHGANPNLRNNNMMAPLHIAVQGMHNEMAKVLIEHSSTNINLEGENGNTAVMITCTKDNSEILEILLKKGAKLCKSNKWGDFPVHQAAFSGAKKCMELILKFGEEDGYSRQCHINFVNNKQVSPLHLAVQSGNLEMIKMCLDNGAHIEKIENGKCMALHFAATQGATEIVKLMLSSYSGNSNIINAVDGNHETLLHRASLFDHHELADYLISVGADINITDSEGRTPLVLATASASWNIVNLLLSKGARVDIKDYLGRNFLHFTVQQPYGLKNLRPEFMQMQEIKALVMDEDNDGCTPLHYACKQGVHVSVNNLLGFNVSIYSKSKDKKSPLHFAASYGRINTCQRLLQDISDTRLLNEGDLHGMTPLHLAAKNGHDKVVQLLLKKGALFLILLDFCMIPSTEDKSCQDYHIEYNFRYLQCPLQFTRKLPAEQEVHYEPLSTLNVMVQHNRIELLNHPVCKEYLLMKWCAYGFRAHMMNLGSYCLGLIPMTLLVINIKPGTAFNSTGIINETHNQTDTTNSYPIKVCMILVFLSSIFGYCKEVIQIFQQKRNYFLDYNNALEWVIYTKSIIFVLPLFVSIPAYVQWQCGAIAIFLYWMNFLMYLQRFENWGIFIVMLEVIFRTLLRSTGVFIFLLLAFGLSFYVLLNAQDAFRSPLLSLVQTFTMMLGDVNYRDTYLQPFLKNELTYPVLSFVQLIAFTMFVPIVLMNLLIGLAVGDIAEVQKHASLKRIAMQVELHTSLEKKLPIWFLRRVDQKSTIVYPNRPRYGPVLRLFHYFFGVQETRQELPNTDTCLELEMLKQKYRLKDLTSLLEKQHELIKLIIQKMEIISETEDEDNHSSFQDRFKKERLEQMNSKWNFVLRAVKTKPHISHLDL
In short: as §1

rat TRPA1, sequence (Q6RI86 whole entry): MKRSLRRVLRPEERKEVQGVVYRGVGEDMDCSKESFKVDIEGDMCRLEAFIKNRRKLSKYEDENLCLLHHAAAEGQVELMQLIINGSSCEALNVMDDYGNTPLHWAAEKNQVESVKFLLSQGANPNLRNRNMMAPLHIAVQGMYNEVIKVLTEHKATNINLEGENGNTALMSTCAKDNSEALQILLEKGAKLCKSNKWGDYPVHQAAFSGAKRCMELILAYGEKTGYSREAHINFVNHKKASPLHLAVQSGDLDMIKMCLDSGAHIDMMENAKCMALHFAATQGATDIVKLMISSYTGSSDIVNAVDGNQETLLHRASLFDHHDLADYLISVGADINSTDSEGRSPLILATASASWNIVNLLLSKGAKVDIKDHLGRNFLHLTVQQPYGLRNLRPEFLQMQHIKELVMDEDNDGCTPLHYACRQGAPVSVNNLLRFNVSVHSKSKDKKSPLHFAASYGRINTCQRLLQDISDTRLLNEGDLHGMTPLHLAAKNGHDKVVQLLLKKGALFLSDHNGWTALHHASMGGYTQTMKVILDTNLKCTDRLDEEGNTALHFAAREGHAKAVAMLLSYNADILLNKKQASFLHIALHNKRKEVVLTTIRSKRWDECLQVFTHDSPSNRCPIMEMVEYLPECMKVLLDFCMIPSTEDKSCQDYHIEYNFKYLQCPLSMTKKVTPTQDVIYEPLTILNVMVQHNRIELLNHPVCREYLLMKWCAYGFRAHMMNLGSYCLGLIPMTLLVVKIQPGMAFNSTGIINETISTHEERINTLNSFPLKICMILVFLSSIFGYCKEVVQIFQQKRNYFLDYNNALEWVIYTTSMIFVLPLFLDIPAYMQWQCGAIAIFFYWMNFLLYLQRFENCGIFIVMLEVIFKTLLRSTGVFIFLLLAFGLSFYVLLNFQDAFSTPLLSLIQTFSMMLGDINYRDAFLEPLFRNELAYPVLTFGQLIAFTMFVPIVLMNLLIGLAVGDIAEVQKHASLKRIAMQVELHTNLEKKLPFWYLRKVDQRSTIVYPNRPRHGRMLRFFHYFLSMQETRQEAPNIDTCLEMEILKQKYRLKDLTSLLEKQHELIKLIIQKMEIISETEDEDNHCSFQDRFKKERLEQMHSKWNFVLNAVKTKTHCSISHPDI

C=CCN=C=S [AITC, allyl isothiocyanate]
activation of rat TRPA1 (rat TRPA1): robust response
activation of dog TRPA1 (dog TRPA1): robust response
Hill slope (human TRPA1; concentration-response, human TRPA1): 1.4
activation of human TRPA1 (human TRPA1; species comparison): robust response
activation of chicken TRPA1 (chicken TRPA1): robust response
activation of guinea pig TRPA1 (guinea pig TRPA1): robust response
